Test results: article PMC6188675 (Journal of medicinal chemistry, 2013)

How the values were obtained:
[1] = biological target: IN strand transfer catalysis (Human immunodeficiency virus type 1 group M subtype B, UniProt P12497); assay: IN enzymatic assay, strand transfer; type: biochemical, HIV-1
[2] = biological target: IN 3'-processing catalysis (Human immunodeficiency virus type 1 group M subtype B, UniProt P12497); assay: IN enzymatic assay, 3'-processing; type: biochemical, HIV-1
[3] = tested on: Flag-6x-histidine construct; assay: Quench counter-screen; settings: compounds tested at 10 µM
In short: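 Run as the integrase–LEDGF/p75 AlphaScreen, with one Flag-6xhistidine construct replacing both proteins. Compound incubations were 30 min then 60 min at 4 °C. Ni-chelate donor and anti-FLAG acceptor beads were added at 20 µg/mL each for 1 h at 30 °C, kept from light. Acceptor-bead emission gave percent inhibition.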

LNCaP cells = assay: MTT cytotoxicity assay in LNCaP cells; type: cell-based
HIV-1 = assay: Antiviral MTT/MT-4 assay; type: cell-based; settings: MT-4 cells, 13 µM

Compound | IC50 [1] | IC50 [2] | Quench % Inhib. [3] | cytotoxicity in MTT LNCaP assay (in words) (LNCaP cells) | antiviral activity at maximum testable concentration (HIV-1)
CCC(=O)NC(c1ccc(OC)cc1)c1cc([N+](=O)[O-])c2cccnc2c1O (stereo not shown) [Q1–4] | > 20 µM | > 20 µM | <50% |  | 
Oc1c(Cl)cc(Cl)c2cccnc12 [QB, 5,7-dichloroquinolin-8-ol] | > 20 µM | > 20 µM | <50% |  | 
COc1cccc(C(NC(C)=O)c2ccc3cccnc3c2O)c1 (stereo not shown) [Q1–3] | > 20 µM | > 20 µM | <50% |  | 
Cc1ccc(S(=O)(=O)NC(=O)Oc2cccc3cccnc23)cc1 [Q4-1] | > 20 µM | > 20 µM | <50% | low cytotoxicity | 
CCC(=O)NC(c1ccco1)c1cc(Cl)c2cccnc2c1O (stereo not shown) [Q1–8] |  |  | <50% |  | 
CCC(=O)NC(c1ccc(OC)c(OC)c1)c1cc(Cl)c2cccnc2c1O (stereo not shown) [Q1–9] |  |  | <50% |  | 
Oc1ccc(CNc2ccc(C(F)(F)F)cc2)c2cccnc12 [Q2–3] | > 20 µM | > 20 µM | <50% |  | 
Oc1ccc(CN2CCCCC2)c2cccnc12 [Q3-1] |  |  | <50% | negligible inhibition of cell growth | 
CCOCc1ccc(O)c2ncccc12 [QC, 5-(ethoxymethyl)quinolin-8-ol] | > 20 µM | > 20 µM | <50% |  | 
O=C(CC(Sc1cccc2cccnc12)c1ccc(F)cc1)c1cccs1 (stereo not shown) [Q5-2] | > 20 µM | > 20 µM | <50% |  | 
Oc1ccc(CNc2ccccc2F)c2cccnc12 [Q2–10] | > 20 µM | > 20 µM | <50% |  | 
Cc1ccc(NCc2ccc(O)c3ncccc23)cc1C [Q2–13, 5-(((3,4-dimethylphenyl)amino)methyl)quinolin-8-ol] |  |  | <50% |  | 
CC(=O)NC(c1ccccc1)c1cc(Cl)c2cccnc2c1O (stereo not shown) [Q1–5] | > 20 µM | > 20 µM | <50% |  | 
CCCC(=O)NC(c1ccccc1)c1ccc2cccnc2c1O (stereo not shown) [Q1-1] | > 20 µM | > 20 µM | <50% | notable cytotoxicity | 
Cc1cccnc1NCc1ccc(O)c2ncccc12 [Q2–9] | > 20 µM | > 20 µM | <50% |  | 
Oc1ccc(CN2CCN(c3ccccc3)CC2)c2cccnc12 [Q3–7] |  |  | <50% | notable cell-growth inhibition | 
Cc1cccc(NCc2ccc(O)c3ncccc23)c1 [Q2–11] | > 20 µM | > 20 µM | <50% |  | 
Oc1ccc(Cl)c2cccnc12 [QA, 5-chloroquinolin-8-ol] | > 20 µM | > 20 µM | <50% |  | 
Oc1ccc(CNc2ccccc2Cl)c2cccnc12 [Q2–14] |  |  | <50% |  | 

Compound | IC50 [1] | IC50 [2] | Quench % Inhib. [3] | cytotoxicity in MTT LNCaP assay (in words) (LNCaP cells) | antiviral activity at maximum testable concentration (HIV-1)
Cc1ccc(NCc2ccc(O)c3ncccc23)cc1 [Q2–8, 5-((p-tolylamino)methyl)quinolin-8-ol] |  |  | <50% |  | 
Oc1ccccc1C(Nc1nccs1)c1ccc2cccnc2c1O (stereo not shown) [Q1–12] |  |  | <50% |  | 
COc1cccc(NCc2ccc(O)c3ncccc23)c1 [Q2–7] | > 20 µM | > 20 µM | <50% | notable cytotoxicity | 
Oc1ccc(CN2CCN(Cc3ccccc3)CC2)c2cccnc12 [Q3–9] | > 20 µM | > 20 µM | <50% |  | 
CCOc1ccc(NCc2ccc(O)c3ncccc23)cc1 [Q2–12] |  |  | <50% |  | 
CCOC(=O)C1CCN(Cc2ccc(O)c3ncccc23)CC1 [Q3–8] | > 20 µM | > 20 µM | <50% |  | 
Oc1ccc(CNc2cccc(C(F)(F)F)c2)c2cccnc12 [Q2–5] | > 20 µM | > 20 µM | <50% |  | 
CCC(=O)NC(c1cccs1)c1cc([N+](=O)[O-])c2cccnc2c1O (stereo not shown) [Q1–6] | > 20 µM | > 20 µM | <50% |  | 
CN1CCN(Cc2ccc(O)c3ncccc23)CC1 [Q3-2] |  |  | <50% | negligible inhibition of cell growth | 
CCC(=O)NC(c1ccccc1OC)c1ccc2cccnc2c1O (stereo not shown) [Q1–2] | > 20 µM | > 20 µM | <50% | notable cytotoxicity | 
CCCC(=O)NC(c1ccc(OC)cc1)c1ccc2cccnc2c1O (stereo not shown) [Q1–11] |  |  | <50% |  | 
O=C(CC(Sc1cccc2cccnc12)c1ccc(OC(F)F)cc1)c1ccco1 (stereo not shown) [Q5-1] | > 20 µM | > 20 µM | <50% |  | 
CC(=O)NC(c1ccc(N(C)C)cc1)c1cc(Cl)c2cccnc2c1O (stereo not shown) [Q1–10] |  |  | <50% |  | 
Cc1ccccc1NCc1ccc(O)c2ncccc12 [Q2-1] |  |  | <50% |  | 
CCOC(=O)C1CCCN(Cc2ccc(O)c3ncccc23)C1 (stereo not shown) [Q3–6] |  |  | <50% |  | 
Cc1cccc(NCc2ccc(O)c3ncccc23)c1C [Q2–6] | > 20 µM | > 20 µM | <50% |  | no antiviral activity could be detected
Cc1cccc(NCc2ccc(O)c3ncccc23)n1 [Q2–4] | > 20 µM | > 20 µM | <50% |  | 
Oc1ccc(Cc2ccc(O)c3ncccc23)c2cccnc12 [Q2-2] |  |  | <50% | notable cytotoxicity | 
COc1ccc(C(NC(C)=O)c2cc([N+](=O)[O-])c3cccnc3c2O)cc1OC (stereo not shown) [Q1–7] |  |  | <50% |  | 
